From ChEMBL document CHEMBL1158182, “Antifungal activity of chalcones: a mechanistic study using various yeast strains” (Eur J Med Chem, 2008)

How the values were obtained:
Format in all cases: functional
Ogataea angusta [1] = test: Antifungal activity against Hansenula polymorpha AU05 with ade3 ura3 genotype by agar dilution method
Outline: (§1)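 H. polymorpha strains were tested by agar dilution on rich YPD agar at 37 °C. Compound stocks in 96% EtOH were mixed into the medium to give […]. Cells were suspended in water, serially diluted to 10^9, 10^7, 10^5 and 10^3 cells/ml, and applied to the agar with a metal replicator. MIC was read from growth.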

Ogataea angusta [2] = test: Antifungal activity against Hansenula polymorpha 2a with arg1 leu2 ura3 cys1 genotype by agar dilution method; outline: as §1
Ogataea angusta [3] = test: Antifungal activity against Hansenula polymorpha MC1 with met2 cys1 genotype by agar dilution method; outline: as §1
Saccharomyces cerevisiae [4] = test: Antifungal activity against haploid Saccharomyces cerevisiae YSH1171 by agar dilution method
Outline: (§2)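 S. cerevisiae and K. lactis strains were tested by agar dilution on rich YPD agar at 30 °C. Compound stocks in 96% EtOH were added to the medium to give […]. Cells were suspended in water, serially diluted to 10^9–10^3 cells/ml, and plated with a metal replicator. MIC was read from growth.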

Kluyveromyces lactis [5] = test: Antifungal activity against Kluyveromyces lactis 2-19B with MATalpha ura lys arg genotype by agar dilution method; outline: as §2
Saccharomyces cerevisiae [6] = test: Antifungal activity against haploid Saccharomyces cerevisiae Sigma 1278b by agar dilution method; outline: as §2
Ogataea angusta [7] = test: Antifungal activity against Hansenula polymorpha CRD2 with leu2 CDR2 genotype by agar dilution method; outline: as §1
Saccharomyces cerevisiae [8] = test: Antifungal activity against haploid Saccharomyces cerevisiae 1169 by agar dilution method; outline: as §2
Ogataea angusta [9] = test: Antifungal activity against Hansenula polymorpha 2b with arg1 ade1 leu2 genotype by agar dilution method; outline: as §1
Ogataea angusta [10] = test: Antifungal activity against Hansenula polymorpha WT1 with ade1 ura3 genotype by agar dilution method; outline: as §1
Saccharomyces cerevisiae [11] = test: Antifungal activity against haploid Saccharomyces cerevisiae 2180 by agar dilution method; outline: as §2
Ogataea angusta [12] = test: Antifungal activity against Hansenula polymorpha R3 with rgh3 genotype by agar dilution method; outline: as §1
Saccharomyces cerevisiae [13] = test: Antifungal activity against haploid Saccharomyces cerevisiae YSH1170 by agar dilution method; outline: as §2
Ogataea angusta [14] = test: Antifungal activity against Hansenula polymorpha CD3 with ade1 leu2 cds3 genotype by agar dilution method; outline: as §1
Kluyveromyces lactis [15] = test: Antifungal activity against Kluyveromyces lactis 2-18B with MATalpha metA1 ura3 leu2 genotype by agar dilution method; outline: as §2
Saccharomyces cerevisiae [16] = test: Antifungal activity against haploid Saccharomyces cerevisiae FY4 by agar dilution method; outline: as §2
Ogataea angusta [17] = test: Antifungal activity against Hansenula polymorpha M4 with met4 genotype by agar dilution method; outline: as §1
Kluyveromyces lactis [18] = test: Antifungal activity against Kluyveromyces lactis 1-6A with MATalpha uraA lys arg genotype by agar dilution method; outline: as §2
Ogataea angusta [19] = test: Antifungal activity against Hansenula polymorpha CD2 with ade1 leu2 cds2 genotype by agar dilution method; outline: as §1
Ogataea angusta [20] = test: Antifungal activity against Hansenula polymorpha CD1 with ade1 leu2 cds1 genotype by agar dilution method; outline: as §1
Ogataea angusta [21] = test: Antifungal activity against Hansenula polymorpha WT2 with ade1 met6 genotype by agar dilution method; outline: as §1
Saccharomyces cerevisiae [22] = test: Antifungal activity against diploid Saccharomyces cerevisiae 1a by agar dilution method; outline: as §2
Ogataea angusta [23] = test: Antifungal activity against Hansenula polymorpha M2 with met2 genotype by agar dilution method; outline: as §1
Ogataea angusta [24] = test: Antifungal activity against Hansenula polymorpha AS1 with arg1 gsh2delta genotype by agar dilution method; outline: as §1
Saccharomyces cerevisiae [25] = test: Antifungal activity against haploid Saccharomyces cerevisiae 1S by agar dilution method; outline: as §2
Saccharomyces cerevisiae [26] = test: Antifungal activity against diploid Saccharomyces cerevisiae 29a by agar dilution method; outline: as §2
Ogataea angusta [27] = test: Antifungal activity against Hansenula polymorpha D22 with arg1/arg1 ade1/ADE1 leu2/leu2 URA3/ura3 CYS1/cys1 genotype by agar dilution method; outline: as §1
Saccharomyces cerevisiae [28] = test: Antifungal activity against haploid Saccharomyces cerevisiae 10560-6B by agar dilution method; outline: as §2

Measured: MIC

COc1ccc(/C=C/C(=O)c2ccc(Cl)cc2)cc1O
> 40 µg/mL: Ogataea angusta [1] | Ogataea angusta [2] | Ogataea angusta [3] | Saccharomyces cerevisiae [4] | Kluyveromyces lactis [5] | Saccharomyces cerevisiae [6] | Ogataea angusta [7] | Saccharomyces cerevisiae [8] | Ogataea angusta [9] | Ogataea angusta [10] | Saccharomyces cerevisiae [11] | Ogataea angusta [12] | Saccharomyces cerevisiae [13] | Ogataea angusta [14] | Kluyveromyces lactis [15] | Saccharomyces cerevisiae [16] | Ogataea angusta [17] | Kluyveromyces lactis [18] | Ogataea angusta [19] | Ogataea angusta [20] | Ogataea angusta [21] | Saccharomyces cerevisiae [22] | Ogataea angusta [23] | Ogataea angusta [24] | Saccharomyces cerevisiae [25] | Saccharomyces cerevisiae [26] | Ogataea angusta [27] | Saccharomyces cerevisiae [28]

COc1cccc(/C=C/C(=O)c2ccc(Cl)cc2)c1O
> 40 µg/mL: Ogataea angusta [1] | Ogataea angusta [2] | Ogataea angusta [3] | Saccharomyces cerevisiae [4] | Kluyveromyces lactis [5] | Saccharomyces cerevisiae [6] | Ogataea angusta [7] | Saccharomyces cerevisiae [8] | Ogataea angusta [9] | Ogataea angusta [10] | Saccharomyces cerevisiae [11] | Ogataea angusta [12] | Saccharomyces cerevisiae [13] | Ogataea angusta [14] | Kluyveromyces lactis [15] | Saccharomyces cerevisiae [16] | Ogataea angusta [17] | Kluyveromyces lactis [18] | Ogataea angusta [19] | Ogataea angusta [20] | Ogataea angusta [21] | Saccharomyces cerevisiae [22] | Ogataea angusta [23] | Ogataea angusta [24] | Saccharomyces cerevisiae [25] | Saccharomyces cerevisiae [26] | Ogataea angusta [27] | Saccharomyces cerevisiae [28]

O=C(/C=C/c1ccc(O)c(O)c1)c1ccccc1
> 40 µg/mL: Ogataea angusta [1] | Ogataea angusta [2] | Ogataea angusta [3] | Saccharomyces cerevisiae [4] | Kluyveromyces lactis [5] | Saccharomyces cerevisiae [6] | Ogataea angusta [7] | Saccharomyces cerevisiae [8] | Ogataea angusta [9] | Ogataea angusta [10] | Saccharomyces cerevisiae [11] | Ogataea angusta [12] | Saccharomyces cerevisiae [13] | Ogataea angusta [14] | Kluyveromyces lactis [15] | Saccharomyces cerevisiae [16] | Ogataea angusta [17] | Kluyveromyces lactis [18] | Ogataea angusta [19] | Ogataea angusta [20] | Ogataea angusta [21] | Saccharomyces cerevisiae [22] | Ogataea angusta [23] | Ogataea angusta [24] | Saccharomyces cerevisiae [25] | Saccharomyces cerevisiae [26] | Ogataea angusta [27] | Saccharomyces cerevisiae [28]

COc1cc(/C=C/C(=O)c2ccc(Cl)cc2)ccc1O
> 40 µg/mL: Ogataea angusta [1] | Ogataea angusta [2] | Ogataea angusta [3] | Saccharomyces cerevisiae [4] | Kluyveromyces lactis [5] | Saccharomyces cerevisiae [6] | Ogataea angusta [7] | Saccharomyces cerevisiae [8] | Ogataea angusta [9] | Ogataea angusta [10] | Saccharomyces cerevisiae [11] | Ogataea angusta [12] | Saccharomyces cerevisiae [13] | Ogataea angusta [14] | Kluyveromyces lactis [15] | Saccharomyces cerevisiae [16] | Ogataea angusta [17] | Kluyveromyces lactis [18] | Ogataea angusta [19] | Ogataea angusta [20] | Ogataea angusta [21] | Saccharomyces cerevisiae [22] | Ogataea angusta [23] | Ogataea angusta [24] | Saccharomyces cerevisiae [25] | Saccharomyces cerevisiae [26] | Ogataea angusta [27] | Saccharomyces cerevisiae [28]

N#Cc1ccc(/C=C/C(=O)c2ccc(Cl)cc2)cc1
> 40 µg/mL: Ogataea angusta [1] | Ogataea angusta [2] | Ogataea angusta [3] | Saccharomyces cerevisiae [4] | Kluyveromyces lactis [5] | Saccharomyces cerevisiae [6] | Ogataea angusta [7] | Saccharomyces cerevisiae [8] | Ogataea angusta [9] | Ogataea angusta [10] | Saccharomyces cerevisiae [11] | Ogataea angusta [12] | Saccharomyces cerevisiae [13] | Ogataea angusta [14] | Kluyveromyces lactis [15] | Saccharomyces cerevisiae [16] | Ogataea angusta [17] | Kluyveromyces lactis [18] | Ogataea angusta [19] | Ogataea angusta [20] | Ogataea angusta [21] | Saccharomyces cerevisiae [22] | Ogataea angusta [23] | Ogataea angusta [24] | Saccharomyces cerevisiae [25] | Saccharomyces cerevisiae [26] | Ogataea angusta [27] | Saccharomyces cerevisiae [28]

Cc1ccc(/C=C/C(=O)c2ccc(Cl)cc2)cc1
> 40 µg/mL: Ogataea angusta [1] | Ogataea angusta [2] | Ogataea angusta [3] | Saccharomyces cerevisiae [4] | Kluyveromyces lactis [5] | Saccharomyces cerevisiae [6] | Ogataea angusta [7] | Saccharomyces cerevisiae [8] | Ogataea angusta [9] | Ogataea angusta [10] | Saccharomyces cerevisiae [11] | Ogataea angusta [12] | Saccharomyces cerevisiae [13] | Ogataea angusta [14] | Kluyveromyces lactis [15] | Saccharomyces cerevisiae [16] | Ogataea angusta [17] | Kluyveromyces lactis [18] | Ogataea angusta [19] | Ogataea angusta [20] | Ogataea angusta [21] | Saccharomyces cerevisiae [22] | Ogataea angusta [23] | Ogataea angusta [24] | Saccharomyces cerevisiae [25] | Saccharomyces cerevisiae [26] | Ogataea angusta [27] | Saccharomyces cerevisiae [28]

O=C(/C=C/c1ccc(Cl)cc1)c1ccc(Cl)cc1 [4',4-DICHLOROCHALCONE]
> 40 µg/mL: Ogataea angusta [1] | Ogataea angusta [2] | Ogataea angusta [3] | Saccharomyces cerevisiae [4] | Kluyveromyces lactis [5] | Saccharomyces cerevisiae [6] | Ogataea angusta [7] | Saccharomyces cerevisiae [8] | Ogataea angusta [9] | Ogataea angusta [10] | Saccharomyces cerevisiae [11] | Ogataea angusta [12] | Saccharomyces cerevisiae [13] | Ogataea angusta [14] | Kluyveromyces lactis [15] | Saccharomyces cerevisiae [16] | Ogataea angusta [17] | Kluyveromyces lactis [18] | Ogataea angusta [19] | Ogataea angusta [20] | Ogataea angusta [21] | Saccharomyces cerevisiae [22] | Ogataea angusta [23] | Ogataea angusta [24] | Saccharomyces cerevisiae [25] | Saccharomyces cerevisiae [26] | Ogataea angusta [27] | Saccharomyces cerevisiae [28]
